Source: ChEMBL document CHEMBL1149634, “1-Acylthiosemicarbazides, 1,2,4-triazole-5(4H)-thiones, 1,3,4-thiadiazoles and hydrazones containing 5-methyl-2-benzoxazolinones: synthesis, analgesic-anti-inflammatory and antimicrobial activities” (2007)
≈ marks a conversion by molar mass, not a printed value.

Columns and labels:
[1] = system: Mus musculus; experiment: Antiinflammatory activity against carrageenan-induced hind paw oedema in mouse assessed as inhibition of swelling thickness at 100 mg/kg, po after 270 mins; format: functional; settings: 4.5 h
Summary of the method: (§1)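 Fasted mice (n = 5–6) were dosed orally with the sample in 0.5% CMC/water. One hour later, carrageenan (0.5 mg/25 µl in 154 mM saline) was injected subplantar into the right hind paw. The right-minus-left footpad thickness difference was measured with dial gauge callipers every 90 min over 6 h. Inhibition % is calculated versus vehicle control; mean ± SEM, Student's t test.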

[2] = system: Enterococcus faecalis; experiment: Antibacterial activity against Enterococcus faecalis ATCC 29212 after 24 hrs by broth microdilution test; format: functional; settings: ATCC 29212, 24 h
Summary of the method: (§2)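 NCCLS broth microdilution in Mueller-Hinton broth with an inoculum of 5 × 10^5 cfu/mL. Compounds were dissolved in DMSO, diluted in sterile water, and tested as twofold dilutions from 512 to 0.5 µg/mL. Plates were incubated at 35 °C for 24 h. MIC is the lowest concentration preventing visible growth.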

[3] = system: Mus musculus; experiment: Antiinflammatory activity against carrageenan-induced hind paw oedema in mouse assessed as swelling thickness at 50 mg/kg, po after 360 mins; format: functional; summary of the method: as §1
[4] = system: Pseudomonas aeruginosa; experiment: Antibacterial activity against Pseudomonas aeruginosa ATCC 27853 after 24 hrs by broth microdilution test; format: functional; settings: ATCC 27853, 24 h; summary of the method: as §2
[5] = system: Mus musculus; experiment: Antiinflammatory activity against carrageenan-induced hind paw oedema in mouse assessed as swelling thickness at 50 mg/kg, po after 180 mins; format: functional; summary of the method: as §1
[6] = system: Mus musculus; experiment: Antiinflammatory activity against carrageenan-induced hind paw oedema in mouse assessed as inhibition of swelling thickness at 200 mg/kg, po after 360 mins; format: functional; settings: 6 h; summary of the method: as §1
[7] = system: Mus musculus; experiment: Antiinflammatory activity against carrageenan-induced hind paw oedema in mouse assessed as inhibition of swelling thickness at 50 mg/kg, po after 90 mins; format: functional; settings: 1.5 h; summary of the method: as §1
[8] = system: Candida albicans; experiment: Antifungal activity against Candida albicans ATCC 90028 after 48 hrs by broth microdilution test; format: functional; settings: ATCC 90028, 48 h
Summary of the method: (§3)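 Yeasts tested by NCCLS M27-A broth microdilution in RPMI 1640 (with L-glutamine, without sodium bicarbonate) with an inoculum of 0.5–2.5 × 10^3 cfu/mL. Compounds were prepared from DMSO solution diluted in water as twofold dilutions from 512 to 0.5 µg/mL. Plates were incubated at 35 °C for 48 h. MIC is the lowest concentration giving no visible growth.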

[9] = system: Mus musculus; experiment: Antiinflammatory activity against carrageenan-induced hind paw oedema in mouse assessed as inhibition of swelling thickness at 100 mg/kg, po after 90 mins; format: functional; settings: 1.5 h; summary of the method: as §1
[10] = system: Mus musculus; experiment: Analgesic activity in mouse assessed as inhibition of hind paw lick at 100 mg/kg, ip by hot plate test; format: functional; settings: route intraperitoneal
[11] = system: Mus musculus; experiment: Antiinflammatory activity against carrageenan-induced hind paw oedema in mouse assessed as inhibition of swelling thickness at 100 mg/kg, po after 180 mins; format: functional; settings: 3 h; summary of the method: as §1
[12] = system: Mus musculus; experiment: Antiinflammatory activity against carrageenan-induced hind paw oedema in mouse assessed as inhibition of swelling thickness at 200 mg/kg, po after 180 mins; format: functional; settings: 3 h; summary of the method: as §1
[13] = system: Mus musculus; experiment: Antiinflammatory activity against carrageenan-induced hind paw oedema in mouse assessed as swelling thickness at 50 mg/kg, po after 270 mins; format: functional; summary of the method: as §1
[14] = system: Mus musculus; experiment: Antiinflammatory activity against carrageenan-induced hind paw oedema in mouse assessed as inhibition of swelling thickness at 200 mg/kg, po after 270 mins; format: functional; settings: 4.5 h; summary of the method: as §1
[15] = system: Candida parapsilosis; experiment: Antifungal activity against Candida parapsilosis ATCC 22019 after 48 hrs by broth microdilution test; format: functional; settings: Lodderomyces parapsilosis, ATCC 22019, 48 h; summary of the method: as §3
[16] = system: Mus musculus; experiment: Antiinflammatory activity against carrageenan-induced hind paw oedema in mouse assessed as inhibition of swelling thickness at 200 mg/kg, po after 90 mins; format: functional; settings: 1.5 h; summary of the method: as §1
[17] = system: Mus musculus; experiment: Analgesic activity in mouse assessed as inhibition of acetic acid induced-abdominal writhing at 100 mg/kg, ip by Koster test; format: functional; settings: Abdomen, route intraperitoneal
[18] = system: Escherichia coli; experiment: Antibacterial activity against Escherichia coli ATCC 25922 after 24 hrs by broth microdilution test; format: functional; settings: ATCC 25922, 24 h; summary of the method: as §2
[19] = system: Staphylococcus aureus; experiment: Antibacterial activity against Staphylococcus aureus ATCC 29213 after 24 hrs by broth microdilution test; format: functional; settings: ATCC 29213, 24 h; summary of the method: as §2
[20] = system: Pichia kudriavzevii; experiment: Antifungal activity against Candida krusei ATCC 6258 after 48 hrs by broth microdilution test; format: functional; settings: ATCC 6258, 48 h; summary of the method: as §3
[21] = system: Mus musculus; experiment: Antiinflammatory activity against carrageenan-induced hind paw oedema in mouse assessed as swelling thickness at 200 mg/kg, po after 360 mins; format: functional; summary of the method: as §1
[22] = system: Mus musculus; experiment: Antiinflammatory activity against carrageenan-induced hind paw oedema in mouse assessed as inhibition of swelling thickness at 100 mg/kg, po after 360 mins; format: functional; settings: 6 h; summary of the method: as §1
[23] = system: Mus musculus; experiment: Antiinflammatory activity against carrageenan-induced hind paw oedema in mouse assessed as swelling thickness at 100 mg/kg, po after 180 mins; format: functional; summary of the method: as §1
[24] = system: Mus musculus; experiment: Antiinflammatory activity against carrageenan-induced hind paw oedema in mouse assessed as swelling thickness at 100 mg/kg, po after 270 mins; format: functional; summary of the method: as §1
[25] = system: Mus musculus; experiment: Toxicity in mouse assessed as ulceration effect at 200 mg/kg; format: functional, organism-based; parameters: dose 200 mg/kg
Summary of the method: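 Mice given 200 mg/kg orally in the carrageenan oedema study were killed under deep ether anaesthesia 6 h after treatment. Stomachs were opened along the greater curvature and examined under a dissecting microscope for lesions or bleeding. Result is expressed as the ratio of ulcerated animals per group.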

[26] = system: Mus musculus; experiment: Analgesic activity in mouse assessed as inhibition of acetic acid induced-abdominal writhing at 200 mg/kg, ip by Koster test; format: functional; settings: Abdomen, route intraperitoneal
[27] = organism: Mus musculus; experiment: animal or person; settings: ip, read-out: Inhibition
[28] = system: Mus musculus; experiment: Antiinflammatory activity against carrageenan-induced hind paw oedema in mouse assessed as swelling thickness at 100 mg/kg, po after 360 mins; format: functional; summary of the method: as §1
[29] = system: Mus musculus; experiment: Antiinflammatory activity against carrageenan-induced hind paw oedema in mouse assessed as swelling thickness at 50 mg/kg, po after 90 mins; format: functional; summary of the method: as §1
[30] = system: Mus musculus; experiment: Antiinflammatory activity against carrageenan-induced hind paw oedema in mouse assessed as inhibition of swelling thickness at 10 mg/kg, po after 180 mins; format: functional; settings: 3 h; summary of the method: as §1
[31] = system: Mus musculus; experiment: Antiinflammatory activity against carrageenan-induced hind paw oedema in mouse assessed as inhibition of swelling thickness at 10 mg/kg, po after 360 mins; format: functional; settings: 6 h; summary of the method: as §1
[32] = organism: Mus musculus; experiment: animal or person; settings: po, 1.5 h, read-out: Inhibition
[33] = system: Mus musculus; experiment: Antiinflammatory activity against carrageenan-induced hind paw oedema in mouse assessed as inhibition of swelling thickness at 10 mg/kg, po after 270 mins; format: functional; settings: 4.5 h; summary of the method: as §1
[34] = system: Mus musculus; experiment: Antiinflammatory activity against carrageenan-induced hind paw oedema in mouse assessed as swelling thickness at 200 mg/kg, po after 270 mins; format: functional; summary of the method: as §1

SMILES	MIC [2] [µg/mL]	Activity [3] [%]	MIC [4] [µg/mL]	Activity [5] [%]	inhibition in vivo at 50 mg/kg [7] [%]	MIC [8] [µg/mL]	inhibition in vivo at 100 mg/kg [9] [%]	inhibition in vivo at 100 mg/kg [10] [%]	inhibition in vivo at 100 mg/kg [11] [%]	inhibition in vivo at 200 mg/kg [12] [%]	Activity [13] [%]	inhibition in vivo at 200 mg/kg [14] [%]	MIC [15] [µg/mL]	inhibition in vivo at 200 mg/kg [16] [%]	inhibition in vivo at 100 mg/kg [17] [%]	MIC [18] [µg/mL]	MIC [19] [µg/mL]	MIC [20] [µg/mL]	Activity [21] [%]	Activity [24] [%]	other results
CCNc1nnc(Cn2c(=O)oc3ccc(C)cc32)s1	> 512	94	512 (≈ 1760 µM)	90.1	7.9	512 (≈ 1760 µM)	84.8	25.4	33.8	71.3	102.8	45.4	256 (≈ 882 µM)	85.3	68.5	512 (≈ 1760 µM)	512 (≈ 1760 µM)	512 (≈ 1760 µM)	–	–	inhibition in vivo at 100 mg/kg [1]: 7.1%; inhibition in vivo at 200 mg/kg [6]: 11.1%
COc1ccc(/C=N/NC(=O)Cn2c(=O)oc3ccc(C)cc32)cc1	128 (≈ 377 µM)	87.2	256 (≈ 754 µM)	82.3	19.5	128 (≈ 377 µM)	82.4	27.5	–	65.2	108.8	38.3	512 (≈ 1510 µM)	87.9	65.7	512 (≈ 1510 µM)	256 (≈ 754 µM)	128 (≈ 377 µM)	86.2	95.4	inhibition in vivo at 100 mg/kg [22]: 17.5%; Activity [23]: 100.8%; Activity [25]: Toxic
CC(=O)Oc1ccccc1C(=O)O [ASPIRIN]	–	–	–	–	–	–	–	–	–	–	–	–	–	–	–	–	–	–	–	–	inhibition in vivo at 200 mg/kg [26]: 65.7%
CN1CC[C@]23c4c5ccc(O)c4O[C@H]2[C@@H](O)C=C[C@H]3[C@H]1C5 [MORPHINE]	–	–	–	–	–	–	–	–	–	–	–	–	–	–	–	–	–	–	–	–	inhibition in vivo at 10 mg/kg [27]: 50.7%
CCn1c(Cn2c(=O)oc3ccc(C)cc32)n[nH]c1=S	512 (≈ 1760 µM)	146.7	256 (≈ 882 µM)	91.1	–	512 (≈ 1760 µM)	57.1	36.2	–	31.8	147.3	25.9	256 (≈ 882 µM)	56.5	43.5	512 (≈ 1760 µM)	512 (≈ 1760 µM)	256 (≈ 882 µM)	–	117.6	Activity [28]: 87.1%; Activity [29]: 82.9%; inhibition in vivo at 200 mg/kg [6]: 19.7%; Activity [23]: 95.9%; Activity [25]: Not toxic
COc1ccc2c(c1)c(CC(=O)O)c(C)n2C(=O)c1ccc(Cl)cc1 [INDOMETHACIN]	–	–	–	–	–	–	–	–	–	–	–	–	–	–	–	–	–	–	–	–	inhibition in vivo at 10 mg/kg [30]: 43%; inhibition in vivo at 10 mg/kg [31]: 41.6%; inhibition in vivo at 10 mg/kg [32]: 42%; inhibition in vivo at 10 mg/kg [33]: 46.3%
Cc1ccc2oc(=O)n(CC(=O)N/N=C/c3ccc(Br)cc3)c2c1	> 512	83	> 512	94.6	1.9	64 (≈ 165 µM)	44.4	20.3	43.7	46.9	95.9	11.1	128 (≈ 330 µM)	–	72.6	> 512	> 512	256 (≈ 659 µM)	84.4	92	inhibition in vivo at 100 mg/kg [22]: 19.1%; Activity [25]: Toxic
Cc1ccc(/C=N/NC(=O)Cn2c(=O)oc3ccc(C)cc32)cc1	256 (≈ 792 µM)	98	256 (≈ 792 µM)	86.8	–	128 (≈ 396 µM)	69.7	52.9	9.4	33.3	103.8	–	128 (≈ 396 µM)	17.1	77.8	128 (≈ 396 µM)	512 (≈ 1580 µM)	128 (≈ 396 µM)	83.6	92	Activity [29]: 73.8%; inhibition in vivo at 100 mg/kg [22]: 12.6%; Activity [34]: 89.1%
